Experimental findings from ChEMBL document CHEMBL1134652, “N-Methyl scan of somatostatin octapeptide agonists produces interesting effects on receptor subtype specificity” (J Med Chem, 2001) are described below.

Structures are written as SMILES. Where a SMILES comes first, the peptide text is derived from it. Bridges are numbered along the chain shown (N, C = ends). [ ]: non-standard residue; d: D form. NMeY = CN[C@@H](Cc1ccc(O)cc1)C(=O)O; NMeT = CN[C@H](C(=O)O)[C@@H](C)O; NMeK = CN[C@@H](CCCCN)C(=O)O; NMeC = CN[C@@H](CS)C(=O)O

For experiment [1], the species on record is Rattus norvegicus. As to the kind of experiment: in vitro Agonist activity (inhibition of growth hormone release) on cultured rat pituitary cells. The class given is functional, cell-based. The note with it: Pituitary gland cell. In a few lines:
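Anterior pituitary cells from adult male rats were dispersed with trypsin/DNase and cultured 4–5 days at about 200 000 cells/well. GH in the medium was measured by double-antibody RIA.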

Experiment [2] concerns the target Somatostatin receptor type 4 (Homo sapiens, UniProt P31391). As to the kind of experiment: Binding affinity was determined on cloned human somatostatin receptor-1 (hsst4). In a few lines: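 Membranes from CHO-K1 cells stably transfected with human sst1, sst2 or sst4 (calcium phosphate, G418 selection), resuspended in 10 mM Tris-HCl. Incubated 30 min at 37 °C with 0.05 nM [125I]Tyr11-SRIF (sst1, sst4) or [125I]MK-678 (sst2) in HEPES pH 7.4 with BSA, MgCl2 and protease inhibitors. Filtered on GF/C; nonspecific binding measured with 1.0 μM SRIF. Kd from concentration-dependent displacement.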

In experiment [3] the target is Somatostatin receptor type 2 (Homo sapiens, UniProt P30874). The experiment is described as follows: Binding affinity was determined on cloned human somatostatin receptor-1 (hsst2). The gist of the method: (§1)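 Membranes from CHO-K1 cells stably transfected with human sst1, sst2 or sst4 (calcium phosphate, G418 selection), resuspended in 10 mM Tris-HCl. Filtered on GF/C; nonspecific binding measured with 1.0 μM SRIF. Kd from concentration-dependent displacement.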
Sequence of Somatostatin receptor type 2 (P30874 whole entry): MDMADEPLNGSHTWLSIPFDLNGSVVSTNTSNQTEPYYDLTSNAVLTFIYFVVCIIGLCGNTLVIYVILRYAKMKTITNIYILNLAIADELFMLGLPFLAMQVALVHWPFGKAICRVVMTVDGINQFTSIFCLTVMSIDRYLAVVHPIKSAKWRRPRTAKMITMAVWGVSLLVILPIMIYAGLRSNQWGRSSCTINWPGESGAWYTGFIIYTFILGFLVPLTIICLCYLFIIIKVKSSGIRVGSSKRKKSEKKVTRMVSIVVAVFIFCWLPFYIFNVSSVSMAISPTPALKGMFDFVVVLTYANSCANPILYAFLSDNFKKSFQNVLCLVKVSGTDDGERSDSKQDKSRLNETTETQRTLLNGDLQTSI

In experiment [4] the target is Somatostatin receptor type 1 (Homo sapiens, UniProt P30872). The experiment is described as follows: Binding affinity was determined on cloned human somatostatin receptor-1 (hsst1). The gist of the method: as §1
Sequence of Somatostatin receptor type 1 (P30872 whole entry): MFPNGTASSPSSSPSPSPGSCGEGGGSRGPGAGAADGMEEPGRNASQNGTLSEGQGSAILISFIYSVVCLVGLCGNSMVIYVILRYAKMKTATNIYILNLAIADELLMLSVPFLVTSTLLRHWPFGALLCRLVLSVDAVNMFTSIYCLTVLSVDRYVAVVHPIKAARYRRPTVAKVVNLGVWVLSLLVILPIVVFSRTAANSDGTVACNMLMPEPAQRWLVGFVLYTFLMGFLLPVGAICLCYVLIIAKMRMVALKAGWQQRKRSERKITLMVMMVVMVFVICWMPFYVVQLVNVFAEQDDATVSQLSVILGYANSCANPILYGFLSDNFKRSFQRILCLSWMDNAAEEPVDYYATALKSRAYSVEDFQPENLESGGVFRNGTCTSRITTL
Experiment [5] addresses Somatostatin receptor type 5 (Homo sapiens, UniProt P35346). The experiment is described as follows: Binding affinity was determined on cloned human somatostatin receptor-1 (hsst5).
Experiment [6] has as its target Somatostatin receptor type 3 (Homo sapiens, UniProt P32745). As to the kind of experiment: Binding affinity was determined on cloned human somatostatin receptor-1 (hsst3).

Sequence of Somatostatin receptor type 4 (P31391 whole entry): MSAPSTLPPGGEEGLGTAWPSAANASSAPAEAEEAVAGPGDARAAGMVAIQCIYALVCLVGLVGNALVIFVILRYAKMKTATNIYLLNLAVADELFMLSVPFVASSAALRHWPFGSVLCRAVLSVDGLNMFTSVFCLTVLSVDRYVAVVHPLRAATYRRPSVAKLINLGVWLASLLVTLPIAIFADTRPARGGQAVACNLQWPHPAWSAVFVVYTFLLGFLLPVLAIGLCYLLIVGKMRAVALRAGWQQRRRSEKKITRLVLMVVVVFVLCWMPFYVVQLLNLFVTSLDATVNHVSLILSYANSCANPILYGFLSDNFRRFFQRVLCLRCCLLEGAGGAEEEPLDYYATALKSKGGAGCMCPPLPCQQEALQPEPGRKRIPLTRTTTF
Sequence of Somatostatin receptor type 3 (P32745 whole entry): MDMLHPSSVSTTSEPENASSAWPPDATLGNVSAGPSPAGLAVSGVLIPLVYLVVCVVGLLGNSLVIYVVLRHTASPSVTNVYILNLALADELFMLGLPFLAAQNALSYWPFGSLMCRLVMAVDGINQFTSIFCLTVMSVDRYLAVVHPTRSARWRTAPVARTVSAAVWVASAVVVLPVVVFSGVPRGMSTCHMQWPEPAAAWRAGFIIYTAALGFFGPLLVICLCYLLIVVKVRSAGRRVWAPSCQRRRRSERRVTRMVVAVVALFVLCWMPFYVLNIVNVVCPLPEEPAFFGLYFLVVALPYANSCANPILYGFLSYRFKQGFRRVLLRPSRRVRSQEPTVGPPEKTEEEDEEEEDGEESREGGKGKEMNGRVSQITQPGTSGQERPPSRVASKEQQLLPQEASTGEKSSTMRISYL
Sequence of Somatostatin receptor type 5 (P35346 whole entry): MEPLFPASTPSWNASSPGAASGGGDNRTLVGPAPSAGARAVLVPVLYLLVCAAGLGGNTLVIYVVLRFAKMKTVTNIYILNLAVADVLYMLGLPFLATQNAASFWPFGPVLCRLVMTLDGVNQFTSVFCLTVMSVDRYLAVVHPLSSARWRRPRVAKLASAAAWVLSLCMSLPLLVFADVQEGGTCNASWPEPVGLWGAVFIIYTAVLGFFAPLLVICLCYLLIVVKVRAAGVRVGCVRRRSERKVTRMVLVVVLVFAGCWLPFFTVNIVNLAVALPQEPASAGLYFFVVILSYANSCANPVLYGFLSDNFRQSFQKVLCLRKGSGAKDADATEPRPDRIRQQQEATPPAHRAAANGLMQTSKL

For `C[C@@H](O)[C@H](NC(=O)[C@@H]1CSSC[C@H](NC(=O)[C@@H](N)Cc2ccc(O)cc2)C(=O)N[C@@H](Cc2ccccc2)C(=O)N[C@H](Cc2c[nH]c3ccccc23)C(=O)N(C)[C@@H](CCCCN)C(=O)N[C@@H]([C@@H](C)O)C(=O)N1)C(N)=O` (H-YCF[dW][NMeK]TCT-NH2; disulfide 2-7), the 50% inhibitory concentration (IC50) in experiment [1] is 27.4 nM. `C[C@@H](O)[C@H](NC(=O)[C@@H]1CSSC[C@H](NC(=O)[C@@H](N)Cc2ccc(O)cc2)C(=O)N[C@@H](Cc2ccccc2)C(=O)N[C@H](Cc2c[nH]c3ccccc23)C(=O)N[C@@H](CCCCN)C(=O)N(C)[C@@H]([C@@H](C)O)C(=O)N1)C(N)=O` (H-YCF[dW]K[NMeT]CT-NH2; disulfide 2-7): the Kd in experiment [2] was 1000 nM. Take `CN[C@@H](Cc1ccc(O)cc1)C(=O)N[C@H]1CSSC[C@@H](C(=O)N[C@H](C(N)=O)[C@@H](C)O)NC(=O)[C@H]([C@@H](C)O)NC(=O)[C@H](CCCCN)NC(=O)[C@@H](Cc2c[nH]c3ccccc23)NC(=O)[C@H](Cc2ccccc2)NC1=O` (H-[NMeY]CF[dW]KTCT-NH2; disulfide 2-7): the equilibrium dissociation constant (Kd) in experiment [3] came out at 9.74 nM; in experiment [4], 811 nM. As for `CN[C@H](Cc1ccccc1)C(=O)N[C@H]1CSSC[C@@H](C(=O)N[C@H](C(N)=O)[C@@H](C)O)NC(=O)[C@H]([C@@H](C)O)NC(=O)[C@H](CCCCN)NC(=O)[C@@H](Cc2c[nH]c3ccccc23)NC(=O)[C@H](Cc2ccccc2)NC1=O`, the Kd is 1.03 nM in experiment [3]; 4.89 nM in experiment [5]; 17.9 nM in experiment [6]; more than 1000 nM in experiment [2]; 316 nM in experiment [4]. In turn, `C[C@@H](O)[C@H](NC(=O)[C@@H]1CSSC[C@H](NC(=O)[C@@H](N)Cc2ccc(O)cc2)C(=O)N[C@@H](Cc2ccccc2)C(=O)N[C@H](Cc2c[nH]c3ccccc23)C(=O)N[C@@H](CCCCN)C(=O)N[C@@H]([C@@H](C)O)C(=O)N1C)C(N)=O` (H-YCF[dW]KT[NMeC]T-NH2; disulfide 2-7) showed a dissociation constant Kd in experiment [3] of 56.2 nM. With `C[C@@H](O)[C@H](NC(=O)[C@@H]1CSSC[C@H](N(C)C(=O)[C@H](N)Cc2ccccc2)C(=O)N[C@@H](Cc2ccccc2)C(=O)N[C@H](Cc2c[nH]c3ccccc23)C(=O)N[C@@H](CCCCN)C(=O)N[C@@H]([C@@H](C)O)C(=O)N1)C(N)=O`, the IC50 in experiment [1] amounted to 0.36 nM.

In the case of `C[C@@H](O)[C@@H]1NC(=O)[C@H](CCCCN)NC(=O)[C@@H](Cc2c[nH]c3ccccc23)NC(=O)[C@H](Cc2ccccc2)NC(=O)[C@@H](NC(=O)[C@H](N)Cc2ccccc2)CSSC[C@@H](C(=O)N(C)[C@H](C(N)=O)[C@@H](C)O)NC1=O`, the half-inhibitory concentration (IC50) in experiment [1] worked out at 28.8 nM.

The compound `C[C@@H](O)[C@H](NC(=O)[C@@H]1CSSC[C@H](NC(=O)[C@@H](N)Cc2ccc(O)cc2)C(=O)N[C@@H](Cc2ccccc2)C(=O)N[C@H](Cc2c[nH]c3ccccc23)C(=O)N[C@@H](CCCCN)C(=O)N[C@@H]([C@@H](C)O)C(=O)N1)C(N)=O` (H-YCF[dW]KTCT-NH2; disulfide 2-7) registered an IC50 in experiment [1] of 1.11 nM.

For `C[C@@H](O)[C@H](NC(=O)[C@@H]1CSSC[C@H](NC(=O)[C@H](N)Cc2ccccc2)C(=O)N[C@@H](Cc2ccccc2)C(=O)N[C@H](Cc2c[nH]c3ccccc23)C(=O)N[C@@H](CCCCN)C(=O)N[C@@H]([C@@H](C)O)C(=O)N1)C(N)=O`, the IC50 in experiment [1] amounted to 0.16 nM.
